Experimental data taken from ChEMBL document CHEMBL2380224, “Fragment-based ligand design of novel potent inhibitors of tankyrases” (J Med Chem, 2013).

Experiments:
Homo sapiens [1] = organism: Homo sapiens; experiment: Selectivity ratio of IC50 for TNKS1 (unknown origin) to IC50 for TNKS2 PARP domain (947 to 1162) (unknown origin)
[2] = target: T1, Protein mono-ADP-ribosyltransferase TIPARP (Homo sapiens) (UniProt Q7Z3E1); experiment: Inhibition of PARP7 (unknown origin) at 10 uM relative to control
T1 sequence (whole entry): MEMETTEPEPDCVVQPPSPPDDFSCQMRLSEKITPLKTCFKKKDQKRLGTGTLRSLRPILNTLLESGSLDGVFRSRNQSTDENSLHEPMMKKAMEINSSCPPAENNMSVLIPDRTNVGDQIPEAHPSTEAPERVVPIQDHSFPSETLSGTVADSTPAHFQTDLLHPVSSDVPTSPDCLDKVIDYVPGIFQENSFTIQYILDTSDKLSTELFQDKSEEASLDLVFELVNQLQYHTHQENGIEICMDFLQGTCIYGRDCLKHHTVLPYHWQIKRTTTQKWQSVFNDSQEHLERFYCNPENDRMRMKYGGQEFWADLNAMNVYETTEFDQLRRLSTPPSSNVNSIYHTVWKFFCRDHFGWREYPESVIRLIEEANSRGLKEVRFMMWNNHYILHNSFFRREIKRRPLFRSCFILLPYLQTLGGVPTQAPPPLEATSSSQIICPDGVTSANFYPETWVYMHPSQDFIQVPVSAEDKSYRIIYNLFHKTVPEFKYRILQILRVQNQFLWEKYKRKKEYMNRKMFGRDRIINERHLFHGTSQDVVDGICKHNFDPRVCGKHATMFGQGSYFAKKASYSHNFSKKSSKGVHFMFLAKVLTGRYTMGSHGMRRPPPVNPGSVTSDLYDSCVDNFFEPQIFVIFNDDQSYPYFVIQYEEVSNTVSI

[3] = target: Poly [ADP-ribose] polymerase 2 (Homo sapiens, UniProt Q9UGN5); experiment: Inhibition of PARP2 (unknown origin)
Sequence of Poly [ADP-ribose] polymerase 2 (Q9UGN5 whole entry, the tested form may be a part): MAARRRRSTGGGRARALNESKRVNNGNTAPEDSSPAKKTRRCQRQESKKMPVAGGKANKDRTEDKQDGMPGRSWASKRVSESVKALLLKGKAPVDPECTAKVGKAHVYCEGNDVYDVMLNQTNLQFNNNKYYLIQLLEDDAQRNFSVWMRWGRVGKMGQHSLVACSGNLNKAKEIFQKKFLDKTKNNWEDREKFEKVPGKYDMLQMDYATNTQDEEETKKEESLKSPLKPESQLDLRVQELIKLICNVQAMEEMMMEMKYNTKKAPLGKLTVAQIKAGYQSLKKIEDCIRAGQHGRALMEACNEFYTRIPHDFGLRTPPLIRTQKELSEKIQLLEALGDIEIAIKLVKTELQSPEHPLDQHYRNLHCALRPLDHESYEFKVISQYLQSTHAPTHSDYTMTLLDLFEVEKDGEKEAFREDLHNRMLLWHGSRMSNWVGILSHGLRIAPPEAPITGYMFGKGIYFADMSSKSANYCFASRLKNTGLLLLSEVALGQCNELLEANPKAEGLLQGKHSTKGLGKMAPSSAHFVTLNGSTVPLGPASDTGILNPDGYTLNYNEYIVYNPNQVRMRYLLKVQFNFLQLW

Homo sapiens [4] = organism: Homo sapiens; experiment: Selectivity ratio of IC50 for PARP3 (unknown origin) to IC50 for TNKS2 PARP domain (947 to 1162) (unknown origin)
Homo sapiens [5] = organism: Homo sapiens; experiment: Selectivity ratio of IC50 for PARP2 (unknown origin) to IC50 for TNKS2 PARP domain (947 to 1162) (unknown origin)
[6] = target: T2, Poly [ADP-ribose] polymerase tankyrase-2 (Homo sapiens) (UniProt Q9H2K2); experiment: Binding affinity to TNKS2 PARP domain (947 to 1162) (unknown origin) expressed in Escherichia coli BL21(DE3) assessed as thermal stabilization at 125 uM by differential scanning flourimetric analysis
T2 sequence (whole entry): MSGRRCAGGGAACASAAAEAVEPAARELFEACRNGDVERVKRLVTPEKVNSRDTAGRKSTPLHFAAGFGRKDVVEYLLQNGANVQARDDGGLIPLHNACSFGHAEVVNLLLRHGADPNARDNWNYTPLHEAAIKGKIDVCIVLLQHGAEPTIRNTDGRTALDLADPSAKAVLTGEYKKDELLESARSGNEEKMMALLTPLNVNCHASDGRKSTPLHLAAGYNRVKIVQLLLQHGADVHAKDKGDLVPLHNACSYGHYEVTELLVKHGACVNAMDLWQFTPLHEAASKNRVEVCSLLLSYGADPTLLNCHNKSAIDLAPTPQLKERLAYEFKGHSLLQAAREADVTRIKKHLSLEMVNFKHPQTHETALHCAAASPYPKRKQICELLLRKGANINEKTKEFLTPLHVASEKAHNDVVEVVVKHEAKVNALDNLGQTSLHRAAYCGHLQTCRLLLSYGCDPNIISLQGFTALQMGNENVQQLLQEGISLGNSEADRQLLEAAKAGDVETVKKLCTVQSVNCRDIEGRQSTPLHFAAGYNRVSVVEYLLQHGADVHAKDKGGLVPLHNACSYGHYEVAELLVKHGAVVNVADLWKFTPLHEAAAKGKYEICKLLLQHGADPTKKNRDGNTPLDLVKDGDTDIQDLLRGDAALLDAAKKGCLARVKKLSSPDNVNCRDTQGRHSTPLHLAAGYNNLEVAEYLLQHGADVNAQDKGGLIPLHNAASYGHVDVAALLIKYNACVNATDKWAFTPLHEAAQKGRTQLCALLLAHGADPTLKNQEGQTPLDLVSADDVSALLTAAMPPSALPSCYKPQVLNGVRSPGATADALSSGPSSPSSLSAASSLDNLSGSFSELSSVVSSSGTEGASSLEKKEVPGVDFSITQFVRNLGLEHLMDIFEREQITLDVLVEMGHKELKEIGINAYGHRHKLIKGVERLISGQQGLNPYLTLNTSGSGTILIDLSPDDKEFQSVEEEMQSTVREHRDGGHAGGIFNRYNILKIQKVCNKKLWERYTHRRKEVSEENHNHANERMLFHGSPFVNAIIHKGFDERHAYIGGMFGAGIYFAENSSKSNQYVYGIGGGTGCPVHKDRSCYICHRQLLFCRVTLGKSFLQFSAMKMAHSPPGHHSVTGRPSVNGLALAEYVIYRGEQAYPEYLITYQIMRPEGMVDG
Outline: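 DSF dose−response. TNKS2 at 0.2 mg/mL with SYPRO Orange (5×). Compounds were serially diluted in 100% DMSO at 50× the assay concentration. Chymotrypsin (1/100 TNKS2 mass equivalents) was added to the protein–dye mix just before the run. Scanned 25−80 °C at about 2 °C/min, ex 490/em 575 nm, and Tm shift was taken against the DMSO control.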

[7] = target: T3, Poly [ADP-ribose] polymerase tankyrase-2 (Homo sapiens, UniProt Q9H2K2); experiment: Binding affinity to 6His-tagged TNKS2 PARP domain (947 to 1162) (unknown origin) expressed in Escherichia coli BL21(DE3) by surface plasmon resonance analysis
T3 sequence (Q9H2K2 whole entry): T2 sequence (whole entry)
Outline: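 SPR on a Biacore instrument. Running buffer: 20 mM PBS pH 7.4, 0.05% Tween20, 2% DMSO. His-tagged TNKS2 (20 μg/mL in 20 mM PBS pH 7.4) was capture-coupled at 10 μL/min onto a Ni²⁺/NHS doubly preactivated NTA chip, to a target of 5000 RU.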

[8] = target: Poly [ADP-ribose] polymerase 1 (Homo sapiens, UniProt P09874); experiment: Inhibition of PARP1 (unknown origin)
Sequence of Poly [ADP-ribose] polymerase 1 (P09874 whole entry): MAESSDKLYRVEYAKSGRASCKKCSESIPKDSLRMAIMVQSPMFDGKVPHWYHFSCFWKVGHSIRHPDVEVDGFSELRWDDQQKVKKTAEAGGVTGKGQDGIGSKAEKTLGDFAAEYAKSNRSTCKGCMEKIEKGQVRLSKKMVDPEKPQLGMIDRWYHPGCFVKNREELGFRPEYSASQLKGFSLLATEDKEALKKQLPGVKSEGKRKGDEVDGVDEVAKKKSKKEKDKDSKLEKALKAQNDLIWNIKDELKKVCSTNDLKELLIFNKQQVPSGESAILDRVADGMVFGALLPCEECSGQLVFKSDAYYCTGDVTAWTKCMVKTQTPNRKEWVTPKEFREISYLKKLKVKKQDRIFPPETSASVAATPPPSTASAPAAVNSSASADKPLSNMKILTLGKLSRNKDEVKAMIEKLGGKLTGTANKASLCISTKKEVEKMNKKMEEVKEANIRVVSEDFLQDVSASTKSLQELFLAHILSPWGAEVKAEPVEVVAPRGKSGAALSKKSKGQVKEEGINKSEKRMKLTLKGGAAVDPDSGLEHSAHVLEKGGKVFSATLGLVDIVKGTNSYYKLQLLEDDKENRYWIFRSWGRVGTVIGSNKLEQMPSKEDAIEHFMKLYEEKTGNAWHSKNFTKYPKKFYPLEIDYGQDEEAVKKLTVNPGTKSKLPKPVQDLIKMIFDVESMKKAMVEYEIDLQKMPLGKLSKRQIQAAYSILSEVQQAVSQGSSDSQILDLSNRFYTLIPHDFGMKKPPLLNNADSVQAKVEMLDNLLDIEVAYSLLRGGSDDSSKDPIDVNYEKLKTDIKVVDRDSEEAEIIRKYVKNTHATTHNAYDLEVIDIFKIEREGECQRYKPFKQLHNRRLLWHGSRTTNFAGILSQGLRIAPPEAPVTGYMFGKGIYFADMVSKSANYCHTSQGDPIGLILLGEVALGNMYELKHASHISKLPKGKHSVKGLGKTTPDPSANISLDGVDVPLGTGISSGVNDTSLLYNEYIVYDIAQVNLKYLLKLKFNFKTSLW

Cc1cc(=O)[nH]c2cc(-c3ccccc3F)ccc12
Ratio IC50 (Homo sapiens [1]): 16.5 | inhibition [2]: 37% | IC50 [3]: > 10 µM | Ratio IC50 (Homo sapiens [4]): > 100 | Ratio IC50 (Homo sapiens [5]): > 100 | ΔTm [6]: 5.1 °C | Kd [7]: 0.28 µM | IC50 [8]: > 10 µM
